Results gathered from unrelated publications.
Lines come from different studies, so protocols differ.
Target: Serine/threonine-protein kinase ULK3 (ULK3, Homo sapiens, UniProt Q6PHR2)
Residues used in one study (Q6PHR2 1-472): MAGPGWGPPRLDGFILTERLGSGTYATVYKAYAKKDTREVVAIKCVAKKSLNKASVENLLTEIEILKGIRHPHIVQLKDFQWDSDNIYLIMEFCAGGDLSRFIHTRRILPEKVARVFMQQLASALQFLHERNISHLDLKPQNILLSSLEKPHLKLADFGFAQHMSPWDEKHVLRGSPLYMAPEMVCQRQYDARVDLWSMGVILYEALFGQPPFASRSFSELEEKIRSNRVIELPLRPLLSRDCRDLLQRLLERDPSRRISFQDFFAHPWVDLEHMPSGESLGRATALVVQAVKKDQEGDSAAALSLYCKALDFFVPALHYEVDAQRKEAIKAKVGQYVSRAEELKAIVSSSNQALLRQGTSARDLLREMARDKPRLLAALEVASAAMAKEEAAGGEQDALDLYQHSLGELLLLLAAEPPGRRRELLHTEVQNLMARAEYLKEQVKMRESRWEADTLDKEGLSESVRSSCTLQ

`CN1CCN(C(=O)c2ccc(NC(=O)Nc3ccc(N(C)c4ccnc(Nc5ccc(CS(C)(=O)=O)cc5)n4)cc3)cc2)CC1` has a remaining binding of 7.6% (binding; competition with immobilised ligand; 1 µM).
The remaining binding of `CCCCC(=O)Nc1ccc(-c2ccc3ncn(CCC)c(=O)c3c2)cn1` is reported as 99% (binding; competition with immobilised ligand; 0.5 µM).
`C1=C/COCc2cc(ccc2OCCN2CCCC2)Nc2nccc(n2)-c2cccc(c2)COC/1` has a remaining signal of 57% (cell-free assay; 0.1 µM).
`C=CC(=O)N1CCC[C@@H](n2nc(-c3ccc(Oc4ccccc4)cc3)c3c(N)ncnc32)C1` has an inhibition of 29% (enzyme activity; inhibitor; 1 µM).
`COc1ccc2oc(-c3ccc4nc(N)oc4c3)c/c(=N\c3ccccc3NC(=O)CCN)c2c1` has a remaining binding of 96% (binding; 1 µM).
For `C#Cc1cc(-c2cc(Nc3nc(N[C@@H](C)c4ccc(F)cn4)ncc3Cl)n[nH]2)ccc1C=O`, the inhibition was 57.5% (enzyme activity; inhibitor; 0.2 µM).
The remaining binding of `Cc1ccc(NC(=O)c2ccnc(C(F)(F)F)c2)cc1-c1cc(OCCO)nc(N2CCOCC2)c1` is reported as 85% (binding; competition with immobilised ligand; 1 µM).
The inhibition of `C=CC(=O)N1CCC([C@@H]2CCNc3c(C(N)=O)c(-c4ccc(Oc5ccccc5)cc4)nn32)CC1` is reported as 11% (enzyme activity; inhibitor; 1 µM).
